Data as given in article PMC7522377 (International Journal of Pharmaceutics: X, 2020).
Where a name gives a salt, the structure may show the parent alone.

Experiments:
MiaPaCa-2 cells [1] = assay: Cytotoxicity in 2D culture, Alamar blue assay; assay type: cell-based; conditions: Homo sapiens, MIA PaCa-2, 48 h, read-out: IC50 μM (2D MiaPaCa-2 culture)
Summary of the method: (§1)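 Cells in DMEM (high glucose, 10% FBS, 1% PenStrep) were seeded at 1 × 10³/well and kept at 37 °C, 5% CO2. At 70–75% confluence they were treated for 48 h in triplicate per concentration; GemHCl ran 5–60 μM, diluted from a PBS stock into medium. Viability: 0.05% resazurin added for 4 h, fluorescence read at ex 560/580, em 590/610 nm; percent viable cells calculated; n = 3.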

HER2 = assay: Immunohistochemical staining of PDX tumor sections; assay type: in vivo, human; conditions: PDX tumor tissue of treated mice
Summary of the method: (§2)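 PDX tumours from treated mice were excised, PBS-washed, fixed 24 h in 10% buffered formalin and moved to 70% ethanol. Sections were immunostained for the target protein, dehydrated, coverslipped and scanned as whole slides at 40×. Staining was scored on the IHC scale (0, 1+, etc.).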

[2] = Acute toxicity: liver enzymes activity; assay type: in vivo, mice; conditions: serum
Summary of the method: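 Blood was drawn 24 h after one IV dose of 30 mg/kg gemcitabine equivalent; controls were untreated. Serum was spun at 3500 rpm for 6 min, serially diluted, and run in triplicate in kit enzyme/substrate mixes at 37 °C. AST: glutamate standard, 450 nm. ALT: pyruvate standard, 595 nm. Activity = product formed × dilution / (reaction time × sample volume).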

PPCL-46 cells [3] = assay: Cytotoxicity and spheroid integrity in 3D spheroid culture, Alamar blue assay; assay type: cell-based, human
EGFR = assay: Immunohistochemical staining of PDX tumor sections; assay type: in vivo, human; conditions: PDX tumor tissue of treated mice
Summary of the method: as §2

MiaPaCa-2 cells [4] = assay: Cytotoxicity in 3D spheroid culture, Alamar blue assay; assay type: cell-based; conditions: Homo sapiens, MIA PaCa-2, 48 h, read-out: IC50 μM (3D MiaPaCa-2 culture)
Summary of the method: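 MiaPaCa-2 cells were seeded at 3.0 × 10⁴/well in spheroid-forming plates and grown 72 h to form spheroids. Half the medium was then replaced with drug in growth medium for 48 h at 37 °C, 5% CO2. Resazurin (0.05%) was added for 4 h, and fluorescence was read at ex 560/580, em 590/610 nm to give percent viability.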

PPCL-46 cells [5] = assay: Cytotoxicity in 2D culture, Alamar blue assay; assay type: cell-based; conditions: Homo sapiens, 48 h, read-out: IC50 μM (2D PPCL-46 culture), 48 h treatment, mean ± SEM, n = 3
Summary of the method: as §1

VEGF receptor = assay: Immunohistochemical staining of PDX tumor sections; assay type: in vivo, human; conditions: PDX tumor tissue of treated mice
Summary of the method: as §2

liver and kidney tissues = assay: Acute toxicity: histology; assay type: in vivo, mice; conditions: 30 mg/kg Gem equivalent, single iv bolus, H&E staining
Summary of the method: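 Normal healthy mice got one IV bolus of test compound or GemHCl at 30 mg/kg gemcitabine equivalent; controls got none. Liver and kidneys were rinsed in PBS and fixed in 10% neutral buffered formalin for 48 h at room temperature. Tissue was paraffin-embedded, cut at 5 μm, H&E-stained and examined by light microscopy at 20×.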

[6] = Pharmacokinetic study after single intravenous bolus; assay type: in vivo; conditions: mice, iv bolus 30 mg/kg Gem equivalent, one-compartment model
Summary of the method: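 Normal healthy mice were grouped as control, gemcitabine hydrochloride, or test compound. Each received a single intravenous bolus of 30 mg/kg gemcitabine equivalent; controls got 0.9% NaCl saline. Gemcitabine was measured in blood and tissue supernatants by peak area. Recovery was checked against control supernatants spiked with 0.5 μg/mL gemcitabine. Groups were compared by t-test.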

[7] = 24 h after 30 mg/kg Gem equivalent iv, mean ± SD, n = 3

Nc1ccn([C@@H]2O[C@H](CO)[C@@H](O)C2(F)F)c(=O)n1 [GemHCl, Gemcitabine Hydrochloride]
IC50 (MiaPaCa-2 cells [1]): 45.7 ± 1.4 µM | HER2 expression (IHC score) (HER2): IHC 2+ | AST level compared with control group ([2]; 30 mg/kg Gem equivalent): no statistically significant elevation | ALT [2, 7]: 232 ± 28 mUnits/mL | AST [2, 7]: 85 ± 9 mUnits/mL | IC50 (PPCL-46 cells [3]; Homo sapiens, 48 h, read-out: IC50 μM (3D PPCL-46 culture)): 95.2 ± 1.4 µM | PPCL-46 spheroidal integrity after treatment (PPCL-46 cells [3]; varying concentrations, images of spheroids): smaller surface spheroidal area with less non-spheroidal shapes | EGFR expression (IHC score) (EGFR): IHC 1+ | IC50 (MiaPaCa-2 cells [4]): 55.8 ± 1.2 µM | IC50 (PPCL-46 cells [5]): 75.5 ± 1.9 µM | VEGF receptor expression (IHC score) (VEGF receptor): IHC 3+ | histopathological examination of kidney and liver compared to control (liver and kidney tissues): no significant morphological changes | AUC (0-t) [6]: 28200 ± 4300 ng·h/mL | Vss (volume of distribution at steady state) [6]: 21.7 ± 3.6 μg/(μg/mL)
